Results as given in ChEMBL document CHEMBL6114938, “Design, synthesis, and biological evaluation of pyrazole-ciprofloxacin hybrids as antibacterial and antibiofilm agents against Staphylococcus aureus” (RSC Med Chem, 2025).
Values after ≈ are worked out from the molar mass of the structure shown. Active and inactive are the calls of the source. No cut-off for these calls is given here.

Legend:
[1] = test system: Mycobacterium tuberculosis; assay: Antimycobacterial activity against Mycobacterium tuberculosis H37Ra ATCC 25177 assessed as inhibition of bacterial growth incubated for 10 days by liquid broth microdilution method; assay type: functional; conditions: H37Ra ATCC 25177, 240 h, time 10 day
Summary of the method: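 Log-phase H37Ra (OD₆₀₀ 0.4–0.6) was grown in 7H9 with D-pantothenic acid, amino acids, 0.2% glycerol, 0.05% Tween 80 and 10% ADS, then diluted to OD₆₀₀ 0.005 (1.0×10⁶ CFU/ml). Compounds were two-fold serially diluted in 7H9, and plates were incubated for 10 days at 37 °C in 5% CO₂. MIC was the lowest concentration without visible turbidity.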

Pseudomonas aeruginosa = assay: Antibacterial activity against Pseudomonas aeruginosa PAO1 ATCC 15692 assessed as inhibition of bacterial growth incubated for 18 to 24 hrs by two-fold serial dilution method; assay type: functional; conditions: time 18-24 hrs
Summary of the method: (§1)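 Broth microdilution in cation-adjusted Mueller Hinton broth with two-fold serial dilutions. Inoculum came from overnight cultures on Mueller Hinton agar, set to OD600 0.08-0.1 and diluted 100-fold, then added 1:1 to the compound wells. Plates were incubated at 37 °C for 18-24 h and read visually. MIC is the lowest concentration with no turbidity.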

Staphylococcus aureus [2] = assay: Antibacterial activity against one-step ciprofloxacin resistant mutant of Staphylococcus aureus ATCC 29213 assessed as inhibition of bacterial growth by liquid broth microdilution assay; assay type: functional
Summary of the method: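 One-step ciprofloxacin-resistant mutants were raised by plating log-phase cells adjusted to 10¹⁰ CFU/ml on ciprofloxacin-containing Mueller-Hinton agar for 48 h at 37 °C, then passaging picked colonies on ciprofloxacin plates. Mutants with a more than eightfold rise in ciprofloxacin MIC were kept. MIC was read by broth microdilution: two-fold dilutions in cation-adjusted MHB, and inoculum of OD₆₀₀ 0.08–0.1 diluted hundredfold. Plates ran 18–24 h at 37 °C, and MIC was the lowest concentration with no visible turbidity.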

Staphylococcus aureus [3] = assay: Antibiofilm activity against Staphylococcus aureus ATCC 29213 assessed as inhibition of biofilm formation incubated for 24 hrs by crystal violet staining based analysis; assay type: functional
Summary of the method: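 Biofilm formation assay with inoculum at OD600 0.015 from overnight culture. Twelve two-fold dilutions (128 to 0.06 µg/ml) were made in MHB with 2% sucrose in flat-bottom polystyrene wells and incubated at 37 °C for 24 h. Wells were washed with PBS pH 7.4, fixed with methanol, stained with 0.1% crystal violet, eluted with 95% ethanol and read at A595. MBIC50 is the lowest concentration giving ≥50% inhibition versus untreated culture.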

Staphylococcus aureus [4] = assay: Antibacterial activity against Staphylococcus aureus ATCC 29213 assessed as inhibition of bacterial growth incubated for 18 to 24 hrs by two-fold serial dilution method; assay type: functional; conditions: time 18-24 hrs; summary of the method: as §1
[5] = Cytotoxicity against human HepG2 cells assessed as reduction in cell viability incubated for 48 hrs by MTT assay; assay type: toxicity, cell-based
Summary of the method: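 MTT viability assay in HepG2 cells seeded at 1000-4000 per well and allowed to adhere overnight. Compounds were tested at 1000-0.78 µg/mL for 48 h in fresh medium. MTT 0.5 mg/mL was added for 4 h at 37 °C, formazan was dissolved in DMSO, and absorbance was read at 570 nm.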

Staphylococcus aureus [6] = assay: Potency index, ratio of ciprofloxacin MIC to test compound MIC for antibacterial activity against Staphylococcus aureus ATCC 29213; assay type: functional
Staphylococcus aureus [7] = assay: Bactericidal activity against Staphylococcus aureus ATCC 29213 assessed as log reduction in bacterial load at 4X to 8XMIC measured within 9 hrs by time-kill kinetics analysis; assay type: functional
Summary of the method: (§2)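 Time-kill: log-phase cultures at OD600 0.005 were exposed to 1×, 4× and 8× MIC at 37 °C. Viable counts (CFU/ml) were taken by plating 10-fold serial dilutions at 2, 4, 6, 8, 10 and 24 h. Curves plot log10 CFU/ml against time over 24 h.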

Staphylococcus aureus [8] = assay: Antibacterial activity against Staphylococcus aureus ATCC 25923 assessed as inhibition of bacterial growth incubated for 18 hrs by twofold microdilution method; assay type: functional
Staphylococcus aureus [9] = assay: Antibacterial activity against Staphylococcus aureus ATCC 6538 assessed as inhibition of bacterial growth incubated for 18 hrs by twofold microdilution method; assay type: functional
Staphylococcus aureus [10] = assay: Antibacterial activity against Staphylococcus aureus NCTC 4163 assessed as inhibition of bacterial growth incubated for 18 hrs by twofold microdilution method; assay type: functional
Escherichia coli = assay: Antibacterial activity against Escherichia coli ATCC 25922 assessed as inhibition of bacterial growth incubated for 18 hrs by twofold microdilution method; assay type: functional
Staphylococcus aureus [11] = assay: Antibacterial activity against Staphylococcus aureus ATCC 29213 assessed as inhibition of bacterial growth incubated for 18 hrs by twofold microdilution method; assay type: functional
[12] = test system: Mycobacterium tuberculosis; assay: Antimycobacterial activity against Mycobacterium tuberculosis H37Rv ATCC 27294 assessed as inhibition of bacterial growth incubated for 7 days by broth microdilution assay; assay type: functional; conditions: H37Rv ATCC 27294, 168 h, time 7 day
Staphylococcus aureus [13] = assay: Antibacterial activity against methicillin-resistant Staphylococcus aureus assessed as inhibition of bacterial growth; assay type: functional
Staphylococcus aureus [14] = assay: Potency index, ratio of ciprofloxacin MBIC50 to test compound MBIC50 for antibiofilm activity against Staphylococcus aureus ATCC 29213; assay type: functional
Staphylococcus aureus [15] = assay: Bactericidal activity against Staphylococcus aureus ATCC 29213 assessed as log reduction in bacterial load at 4X to 8XMIC measured within 3 hrs by time-kill kinetics analysis; assay type: functional; summary of the method: as §2
[16] = biological target: DNA gyrase (Escherichia coli) (UniProt P0AES6+P0AES4); assay: Inhibition of Escherichia coli DNA gyrase assessed as reduction in supercoiled state of plasmid using pUC19 plasmid DNA as substrate at 8XMIC incubated for 90 mins by gel electrophoresis analysis; assay type: protein-complex assay
Staphylococcus aureus [17] = assay: Ratio of MIC for antibacterial activity against Staphylococcus aureus ATCC 29213 to MBIC50 for antibiofilm activity against Staphylococcus aureus ATCC 29213; assay type: functional
Staphylococcus aureus [18] = assay: Bactericidal activity against Staphylococcus aureus ATCC 29213 assessed as log reduction in bacterial load at 1XMIC measured within 9 hrs by time-kill kinetics analysis; assay type: functional; summary of the method: as §2
Staphylococcus aureus [19] = assay: Bactericidal activity against Staphylococcus aureus ATCC 29213 assessed as bacterial killing at 8XMIC measured within 6 hrs by time-kill kinetics analysis; assay type: functional, organism-based; summary of the method: as §2

Compound	MIC [1] [µg/mL]	MIC (Pseudomonas aeruginosa) [µg/mL]	MIC (Staphylococcus aureus [4]) [µg/mL]	further results
O=C(CN1CCN(c2cc3c(cc2F)c(=O)c(C(=O)O)cn3C2CC2)CC1)Nc1ccc(-n2ccc(-c3ccc4c(c3)OCO4)n2)cc1	32 (≈ 49.2 µM)	64 (≈ 98.4 µM)	0.5 (≈ 0.768 µM)	MIC (Staphylococcus aureus [2]): 32 µg/mL (≈ 49.2 µM); MBIC50 (Staphylococcus aureus [3]): 1.84 µg/mL; CC50 at 48 h [5]: > 1000 µg/mL
COc1ccc(-c2ccn(-c3ccc(NC(=O)CN4CCN(c5cc6c(cc5F)c(=O)c(C(=O)O)cn6C5CC5)CC4)cc3)n2)cc1OC	16 (≈ 24 µM)	128 (≈ 192 µM)	0.125 (≈ 0.187 µM)	MIC (Staphylococcus aureus [2]): 0.25 µg/mL (≈ 0.375 µM); MBIC50 (Staphylococcus aureus [3]): 0.3 µg/mL; Ratio (Staphylococcus aureus [6]): 2; Activity (Staphylococcus aureus [7]): >=3 log10CFU/ml; CC50 at 48 h [5]: ≥ 592 µg/mL
O=C(CN1CCN(c2cc3c(cc2F)c(=O)c(C(=O)O)cn3C2CC2)CC1)Nc1ccc(-n2ccc(-c3ccc(Cl)cc3Cl)n2)cc1	64 (≈ 94.7 µM)	> 128	16 (≈ 23.7 µM)	
O=C(O)c1cn(C2CC2)c2cc(N3CCN(C(=O)CCl)CC3)c(F)cc2c1=O				MIC (Staphylococcus aureus [8]): 0.1 µg/mL (≈ 0.245 µM); MIC (Staphylococcus aureus [9]): 0.1 µg/mL (≈ 0.245 µM); MIC (Staphylococcus aureus [10]): 0.1 µg/mL (≈ 0.245 µM); MIC (Escherichia coli): 0.1 µg/mL (≈ 0.245 µM); MIC (Staphylococcus aureus [11]): 0.1 µg/mL (≈ 0.245 µM)
COc1cccc(-c2ccn(-c3ccc(NC(=O)CN4CCN(c5cc6c(cc5F)c(=O)c(C(=O)O)cn6C5CC5)CC4)cc3)n2)c1	4 (≈ 6.28 µM)	32 (≈ 50.3 µM)	1 (≈ 1.57 µM)	
O=C(O)c1cn(C2CC2)c2cc(N3CCNCC3)c(F)cc2c1=O [CIPROFLOXACIN]		0.06 (≈ 0.181 µM)	0.25 (≈ 0.754 µM)	MIC (Staphylococcus aureus [2]): 2 µg/mL (≈ 6.04 µM); MBIC50 (Staphylococcus aureus [3]): 1.06 µg/mL
O=C(Nc1ccc(-n2ccc(-c3cc4ccccc4o3)n2)cc1)c1cc([N+](=O)[O-])cc([N+](=O)[O-])c1				MIC [12]: 0.03 µg/mL (≈ 0.0639 µM)
O=C(CN1CCN(c2cc3c(cc2F)c(=O)c(C(=O)O)cn3C2CC2)CC1)Nc1ccc(-n2ccc(-c3ccc(Cl)cc3)n2)cc1	64 (≈ 99.8 µM)	128 (≈ 200 µM)	1 (≈ 1.56 µM)	
O=C(O)c1ccc(-c2nn(-c3ccc(C(F)(F)F)cc3)cc2CNc2ccc(Br)c(C(F)(F)F)c2)cc1				MIC (Staphylococcus aureus [13]): < 1 µg/mL
O=C(CN1CCN(c2cc3c(cc2F)c(=O)c(C(=O)O)cn3C2CC2)CC1)Nc1ccc(-n2ccc(-c3ccc(Br)cc3)n2)cc1	16 (≈ 23.3 µM)	128 (≈ 187 µM)	32 (≈ 46.7 µM)	
NNC(=O)c1ccncc1 [ISONIAZID]	0.034 (≈ 0.248 µM)			
Cc1ccc(-c2ccn(-c3ccc(NC(=O)CN4CCN(c5cc6c(cc5F)c(=O)c(C(=O)O)cn6C5CC5)CC4)cc3)n2)cc1	32 (≈ 51.6 µM)	128 (≈ 206 µM)	8 (≈ 12.9 µM)	
O=C(CN1CCN(c2cc3c(cc2F)c(=O)c(C(=O)O)cn3C2CC2)CC1)Nc1ccc(-n2ccc(-c3ccc4ccccc4c3)n2)cc1	1 (≈ 1.52 µM)	2 (≈ 3.05 µM)	1 (≈ 1.52 µM)	
Cc1cc(-c2ccn(-c3ccc(NC(=O)CN4CCN(c5cc6c(cc5F)c(=O)c(C(=O)O)cn6C5CC5)CC4)cc3)n2)ccc1F	4 (≈ 6.26 µM)	128 (≈ 200 µM)	16 (≈ 25.1 µM)	
O=C(CN1CCN(c2cc3c(cc2F)c(=O)c(C(=O)O)cn3C2CC2)CC1)Nc1ccc(-n2ccc(-c3cc4ccccc4o3)n2)cc1	2 (≈ 3.09 µM)	32 (≈ 49.5 µM)	1 (≈ 1.55 µM)	
O=C(CN1CCN(c2cc3c(cc2F)c(=O)c(C(=O)O)cn3C2CC2)CC1)Nc1ccc(-n2ccc(-c3cccc(Cl)c3)n2)cc1	8 (≈ 12.5 µM)	64 (≈ 99.8 µM)	8 (≈ 12.5 µM)	
COc1cc(-c2ccn(-c3ccc(NC(=O)CN4CCN(c5cc6c(cc5F)c(=O)c(C(=O)O)cn6C5CC5)CC4)cc3)n2)cc(OC)c1OC	0.5 (≈ 0.718 µM)	32 (≈ 45.9 µM)	0.125 (≈ 0.179 µM)	MIC (Staphylococcus aureus [2]): 1 µg/mL (≈ 1.44 µM); MBIC50 (Staphylococcus aureus [3]): 0.52 µg/mL; Ratio (Staphylococcus aureus [6]): 2; CC50 at 48 h [5]: > 1000 µg/mL
COc1ccccc1-c1ccn(-c2ccc(NC(=O)CN3CCN(c4cc5c(cc4F)c(=O)c(C(=O)O)cn5C4CC4)CC3)cc2)n1	4 (≈ 6.28 µM)	64 (≈ 101 µM)	0.125 (≈ 0.196 µM)	Ratio (Staphylococcus aureus [14]): 50; Activity (Staphylococcus aureus [15]): >=3 log10CFU/ml; inhibition [16]: Active; Ratio (Staphylococcus aureus [17]): 6; Activity (Staphylococcus aureus [18]): >=3 log10CFU/ml; MIC (Staphylococcus aureus [2]): 0.125 µg/mL (≈ 0.196 µM); MBIC50 (Staphylococcus aureus [3]): 0.02 µg/mL; Ratio (Staphylococcus aureus [6]): 2; CC50 at 48 h [5]: > 1000 µg/mL
COc1cc(OC)c(-c2cc(-c3cn(-c4ccccc4)nc3-c3ccccc3)[nH]c(=N)n2)cc1OC				MIC (Staphylococcus aureus [13]): 521 µM
O=C(CN1CCN(c2cc3c(cc2F)c(=O)c(C(=O)O)cn3C2CC2)CC1)Nc1ccc(-n2ccc(-c3ccc(F)cc3)n2)cc1	1 (≈ 1.6 µM)	32 (≈ 51.2 µM)	0.125 (≈ 0.2 µM)	MIC (Staphylococcus aureus [2]): 8 µg/mL (≈ 12.8 µM); MBIC50 (Staphylococcus aureus [3]): 2.7 µg/mL; Ratio (Staphylococcus aureus [6]): 2; CC50 at 48 h [5]: > 1000 µg/mL
CC/C(=C(\c1ccccc1)c1ccc(OCCN(C)C)cc1)c1ccccc1 [TAMOXIFEN]				CC50 at 48 h [5]: 3.7 µg/mL (≈ 9.95 µM)
COc1ccc(-c2ccn(-c3ccc(NC(=O)CN4CCN(c5cc6c(cc5F)c(=O)c(C(=O)O)cn6C5CC5)CC4)cc3)n2)cc1	8 (≈ 12.6 µM)	32 (≈ 50.3 µM)	4 (≈ 6.28 µM)	
O=C(CN1CCN(c2cc3c(cc2F)c(=O)c(C(=O)O)cn3C2CC2)CC1)Nc1ccc(-n2ccc(-c3ccccc3)n2)cc1	0.5 (≈ 0.824 µM)	8 (≈ 13.2 µM)	0.125 (≈ 0.206 µM)	MIC (Staphylococcus aureus [2]): 0.5 µg/mL (≈ 0.824 µM); MBIC50 (Staphylococcus aureus [3]): 0.27 µg/mL; Ratio (Staphylococcus aureus [6]): 2; Activity (Staphylococcus aureus [19]): Active; CC50 at 48 h [5]: > 1000 µg/mL
O=C(CN1CCN(c2cc3c(cc2F)c(=O)c(C(=O)O)cn3C2CC2)CC1)Nc1ccc(-n2ccc(-c3ccccc3Cl)n2)cc1	4 (≈ 6.24 µM)	16 (≈ 25 µM)	1 (≈ 1.56 µM)	
